Values after ≈ are worked out from the molar mass of the structure shown.
Experiments:
Candida albicans [1] = experiment: Inhibitory of Candida albicans; assay type: functional
Method in brief: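 MIC against C. albicans SC5314 in YNBGlc medium: yeast nitrogen base without amino acids, supplemented with histidine, methionine, tryptophan, glutamine and 2% glucose.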

[2] = biological target: Geranylgeranyl transferase type I (Candida albicans); experiment: Inhibition of Candida albicans Geranylgeranyl transferase type I
Candida albicans [3] = experiment: Inhibition of Candida albicans after addition of amino acids at 1 mM; assay type: functional
Method in brief: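 MIC against C. albicans SC5314 in YNBGlc medium (YNB without amino acids plus histidine, methionine, tryptophan, glutamine, 2% glucose), further supplemented with an amino acid mixture at 1mM final, to compete for permease uptake.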

Candida albicans [4] = experiment: Fungicidal activity against Candida albicans; assay type: functional
[5] = biological target: Protein farnesyltransferase (Candida albicans); experiment: Inhibition of Candida albicans Farnesyltransferase

Compound	MIC (Candida albicans [1])	IC50 [2]	MIC (Candida albicans [3])	MFC (Candida albicans [4])	IC50 [5]
CC(C)C[C@H](NC(=O)C1(c2ccccc2)CCN(C(=O)[C@@H](N)CS)CC1)C(=O)N[C@@H](C)C(=O)O	1 µg/mL (≈ 2.03 µM)	10 nM	> 64 µg/mL	2 µg/mL (≈ 4.06 µM)	3000 nM
CC(C)C[C@H](NC(=O)C1(c2ccccc2)CCN(C(=O)[C@@H](N)CS)CC1)C(=O)O	> 128 µg/mL	< 5 nM	–	> 128 µg/mL	200 nM
COC(=O)[C@H](CC(C)C)NC(=O)C1(c2ccccc2)CCN(C(=O)[C@@H](N)CS)CC1	> 128 µg/mL	5 nM	–	> 128 µg/mL	–

From ChEMBL document CHEMBL1136527, “Antifungal activity of a Candida albicans GGTase I inhibitor-alanine conjugate. Inhibition of Rho1p prenylation in C. albicans” (Bioorg Med Chem Lett, 2003)
